Data published in ChEMBL document CHEMBL1152327, “Cucurbitane-type triterpenoids from the stems of Cucumis melo” (J Nat Prod, 2009).
pIC50: −log10 of the molar value. Active and inactive are the calls of the source. No cut-off for these calls is given here.

Columns and labels:
A549 [1] = experiment: Cytotoxicity against human A549 cells upto 10 uM after 72 hrs by SRB assay; assay type: functional, cell-based
In short: (§1)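 A549/ATCC (human non-small-cell lung) or BEL-7402 (human hepatocellular) cells plated 24 h before treatment, then continuously exposed to a range of concentrations for 72 h. Cells fixed and stained with sulforhodamine B, bound dye solubilized in 10 mM Tris, absorbance read at 565 nm. IC50 derived.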

Bel-7402 [2] = experiment: Cytotoxicity against human Bel7402 cells upto 10 uM after 72 hrs by SRB assay; assay type: functional, cell-based; in short: as §1
[3] = target: Signal transducer and activator of transcription 3 (Homo sapiens) (UniProt P40763); experiment: Inhibition of STAT3 upto 10 uM by Western blotting
In short: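 Phosphotyrosine Stat3 levels in treated cells, tested up to 10 µM. Cells washed in ice-cold PBS, lysed in SDS sample buffer, equal protein run on SDS-PAGE and transferred to PVDF. Blots blocked in 5% nonfat milk/TBST, then phospho-Stat3 and β-tubulin antibodies at 4 °C overnight, secondary 2 h room temperature, ECL detection. IC50 derived.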

A549 [4] = experiment: Cytotoxicity against human A549 cells after 72 hrs by SRB assay; assay type: functional, cell-based; details: A549, 72 h; in short: as §1
Bel-7402 [5] = experiment: Cytotoxicity against human Bel7402 cells after 72 hrs by SRB assay; assay type: functional, cell-based; details: Bel-7402, 72 h; in short: as §1

Chain of Signal transducer and activator of transcription 3 (Homo sapiens) (P40763 whole entry): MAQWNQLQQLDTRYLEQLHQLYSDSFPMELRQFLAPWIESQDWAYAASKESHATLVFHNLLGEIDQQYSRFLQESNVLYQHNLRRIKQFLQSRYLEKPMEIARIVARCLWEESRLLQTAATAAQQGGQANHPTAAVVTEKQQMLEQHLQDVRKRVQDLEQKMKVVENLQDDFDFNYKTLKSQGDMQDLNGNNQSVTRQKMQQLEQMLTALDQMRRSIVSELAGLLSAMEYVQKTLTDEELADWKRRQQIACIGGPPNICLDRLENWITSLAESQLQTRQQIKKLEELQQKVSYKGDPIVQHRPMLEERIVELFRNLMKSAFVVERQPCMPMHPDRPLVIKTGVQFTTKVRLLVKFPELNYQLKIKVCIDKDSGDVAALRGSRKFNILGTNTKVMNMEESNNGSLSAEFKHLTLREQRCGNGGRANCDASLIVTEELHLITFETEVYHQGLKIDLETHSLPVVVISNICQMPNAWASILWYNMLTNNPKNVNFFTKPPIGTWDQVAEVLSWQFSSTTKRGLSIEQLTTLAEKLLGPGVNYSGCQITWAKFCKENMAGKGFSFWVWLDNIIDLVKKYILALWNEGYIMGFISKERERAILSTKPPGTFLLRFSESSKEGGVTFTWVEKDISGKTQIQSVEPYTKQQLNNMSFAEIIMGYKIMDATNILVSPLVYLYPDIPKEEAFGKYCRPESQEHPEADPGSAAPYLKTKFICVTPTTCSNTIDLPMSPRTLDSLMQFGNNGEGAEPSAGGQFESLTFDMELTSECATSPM

SMILES | Activity (A549 [1]) | Activity (Bel-7402 [2]) | inhibition [3] | pIC50 (A549 [4]) | pIC50 (Bel-7402 [5])
C/C(=C\C(O)C[C@](C)(O)[C@H]1[C@H](O)C[C@@]2(C)[C@@H]3CC=C4[C@@H](C[C@H](O)C(=O)C4(C)C)[C@]3(C)C(=O)C[C@]12C)CO (some centres not stated) | inactive | inactive | inactive |  | 
C/C(=C\[C@@H]1C[C@](C)(O)[C@H]2[C@@H](C[C@@]3(C)[C@@H]4[C@@H](O)C=C5[C@@H](C[C@H](O)[C@H](O)C5(C)C)[C@]4(C)C(=O)C[C@]23C)O1)CO | inactive | inactive | inactive |  | 
CC(=O)OC(C)(C)CCC(=O)[C@](C)(O)[C@H]1[C@H](O)C[C@@]2(C)[C@@H]3CC=C4[C@@H](CC(=O)[C@H](O)C4(C)C)[C@]3(C)C(=O)C[C@]12C | inactive | inactive | inactive |  | 
CC(C)(O)CCC(=O)[C@](C)(O)[C@H]1[C@H](O)C[C@@]2(C)[C@@H]3CC=C4[C@@H](C[C@H](O)C(=O)C4(C)C)[C@]3(CO)C(=O)C[C@]12C | inactive | inactive | inactive |  | 
CC(=O)OC(C)(C)CCC(=O)[C@](C)(O)[C@H]1[C@H](O)C[C@@]2(C)[C@@H]3CC=C4[C@@H](C[C@H](O)C(=O)C4(C)C)[C@]3(C)C(=O)C[C@]12C | inactive | inactive | inactive |  | 
CC(=O)[C@H]1[C@H](O)C[C@@]2(C)[C@@H]3CC=C4[C@@H](C[C@H](O)C(=O)C4(C)C)[C@]3(C)C(=O)C[C@]12C | inactive | inactive | inactive |  | 
C/C(=C\[C@@H]1C[C@](C)(O)[C@H]2[C@@H](C[C@@]3(C)[C@@H]4[C@@H](O)C=C5[C@@H](C[C@H](O[C@@H]6O[C@H](CO)[C@@H](O)[C@H](O)[C@H]6O)[C@H](O)C5(C)C)[C@]4(C)C(=O)C[C@]23C)O1)CO | inactive | inactive | inactive |  | 
CC(=O)OC(C)(C)CCC(=O)[C@](C)(O)[C@H]1[C@H](O)C[C@@]2(C)[C@@H]3[C@@H](O)C=C4[C@@H](C[C@H](O)C(=O)C4(C)C)[C@]3(C)C(=O)C[C@]12C | inactive | inactive | inactive |  | 
CC(=O)OC(C)(C)/C=C/C(=O)[C@](C)(O)[C@H]1[C@H](O)C[C@@]2(C)[C@@H]3CC=C4[C@@H](C[C@H](O[C@@H]5O[C@H](CO)[C@@H](O)[C@H](O)[C@H]5O)C(=O)C4(C)C)[C@]3(CO)C(=O)C[C@]12C | inactive | inactive | inactive |  | 
CC(C)(O)CCC(=O)[C@](C)(O)[C@H]1[C@H](O)C[C@@]2(C)[C@@H]3CC=C4[C@@H](C[C@H](O)C(=O)C4(C)C)[C@]3(C)C(=O)C[C@]12C | inactive | inactive | inactive |  | 
CC(C)=CCC[C@@H](C)[C@H]1CC[C@@]2(C)[C@@H]3CC=C4[C@H](CCCC4(C)C)[C@H]3C(=O)C[C@]12C | inactive | inactive | inactive |  | 
CC(=O)OC(C)(C)/C=C/C(=O)[C@](C)(O)[C@H]1[C@H](O)C[C@@]2(C)[C@@H]3[C@@H](O)C=C4[C@@H](C[C@H](O)C(=O)C4(C)C)[C@]3(C)C(=O)C[C@]12C [7BETA-HYDROXYCUCURBITACIN B] |  |  | inactive | 5.49 | 5.12
CC(=O)OC(C)(C)/C=C/C(=O)[C@](C)(O)[C@H]1[C@H](O)C[C@@]2(C)[C@@H]3CC=C4[C@@H](C[C@H](O[C@@H]5O[C@H](CO)[C@@H](O)[C@H](O)[C@H]5O)C(=O)C4(C)C)[C@]3(C)C(=O)C[C@]12C | inactive | inactive | inactive |  | 
CC1(C)C(=O)[C@@H](O)C[C@@H]2C1=CC[C@@H]1[C@@]2(C)C(=O)C[C@]2(C)[C@@H]([C@@](C)(O)C(=O)C[C@H](O)C(C)(C)O)[C@H](O)C[C@@]12C | inactive | inactive | inactive |  | 
CC(=O)OC(C)(C)/C=C/C(=O)[C@](C)(O)[C@H]1[C@H](O)C[C@@]2(C)[C@@H]3CC=C4[C@@H](C[C@H](O)C(=O)C4(C)C)[C@]3(CO)C(=O)C[C@]12C [CUCURBITACIN A] |  |  | inactive | 6.40 | 6.52
CC(=O)OC(C)(C)/C=C/C(=O)[C@](C)(O)[C@H]1[C@H](O)C[C@@]2(C)[C@@H]3CC=C4[C@H](C[C@H](O)C(=O)C4(C)C)[C@]3(C)C(=O)C[C@]12C [CUCURBITACIN B] |  |  |  | 8.00 | 8.10
CC(C)(O)/C=C/C(=O)[C@](C)(O)[C@H]1[C@H](O)C[C@@]2(C)[C@@H]3CC=C4[C@@H](C[C@H](O[C@@H]5O[C@H](CO)[C@@H](O)[C@H](O)[C@H]5O)C(=O)C4(C)C)[C@]3(C)C(=O)C[C@]12C | inactive | inactive | inactive |  | 
CC(C)(O)/C=C/C(=O)[C@](C)(O)[C@H]1[C@H](O)C[C@@]2(C)[C@@H]3CC=C4[C@@H](C[C@H](O)C(=O)C4(C)C)[C@]3(CO)C(=O)C[C@]12C | inactive | inactive | inactive |  | 
CC(C)(O)CCC(=O)[C@](C)(O)[C@H]1[C@H](O)C[C@@]2(C)[C@@H]3CC=C4[C@@H](CC(=O)[C@H](O)C4(C)C)[C@]3(C)C(=O)C[C@]12C | inactive | inactive | inactive |  | 
CC(=O)[C@H]1[C@H](O)C[C@@]2(C)[C@@H]3CC=C4[C@@H](C[C@H](O[C@@H]5O[C@H](CO)[C@@H](O)[C@H](O)[C@H]5O)C(=O)C4(C)C)[C@]3(C)C(=O)C[C@]12C | inactive | inactive | inactive |  | 
CC1(C)C(=O)[C@@H](O)C[C@@H]2C1=CC[C@@H]1[C@@]2(C)C(=O)C[C@]2(C)[C@@H]([C@@](C)(O)C(=O)CC(O)C(C)(C)O)[C@H](O)C[C@@]12C (some centres not stated) | inactive | inactive | inactive |  | 
